From ChEMBL document CHEMBL1121813, “Dihydrochalcone sweeteners. A study of the atypical temporal phenomena” (1981)

Tests used:
Type in all cases: functional
Homo sapiens [1] = organism: Homo sapiens; assay: Sweet / Bitter character at a concentration of 2000 ppm (mean value); 0/100
Homo sapiens [2] = organism: Homo sapiens; assay: Number of taste judgments per compound
Homo sapiens [3] = organism: Homo sapiens; assay: Salty character at a concentration of 2000 ppm (mean value)
Outline: (§1)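 Trained human sensory panel (Swartz method) tasted dilute aqueous solutions of the compounds, which had to be ≥95 weight percent pure and free of mutagenicity and toxicity. Taste character is reported as the mean value with 2S_m limits. Data deviating excessively at the 95% confidence level were rejected by the t-value method.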

Homo sapiens [4] = organism: Homo sapiens; assay: Other taste character at a concentration of 2000 ppm (mean value)
Outline: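 Trained human panel tasted aqueous solutions of each compound. Aftertaste is scored as the percentage of judgments reporting one, with its character coded sweet (s), bitter (b) or bitter-sweet (bs).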

Homo sapiens [5] = organism: Homo sapiens; assay: Intensity calculated on a weight basis relative to an 85500 ppm sucrose solution at a concentration of 2000 ppm (mean value)
Outline: (§2)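 Trained human panel tasted aqueous solutions of purity-checked (≥95 weight percent) compounds cleared for mutagenicity and mouse oral toxicity. Weight-basis intensity I_w = perceived intensity × (85500 ppm sucrose / compound concentration in ppm). The mean is reported with 2S_m limits; data deviating excessively at 95% confidence were rejected by the t-value method.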

Homo sapiens [6] = organism: Homo sapiens; assay: Sour character at a concentration of 2000 ppm (mean value); outline: as §1
Homo sapiens [7] = organism: Homo sapiens; assay: Sweet character at a concentration of 2000 ppm (mean value); outline: as §1
Homo sapiens [8] = organism: Homo sapiens; assay: Percentage of judgments reporting an aftertaste at a concentration of 2000 ppm and character thereof
Outline: (§3)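 Trained judges tasted aqueous solutions of the compounds, which had to be ≥95 weight percent pure and to have passed mutagenicity and single oral dose toxicity screening. The value is the percentage of panel judgments reporting an aftertaste. Where given, its character is recorded as sweet, bitter or bitter-sweet.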

Homo sapiens [9] = organism: Homo sapiens; assay: Intensity calculated on a molar basis relative to a 0.25 M sucrose solution at a concentration of 2000 ppm (mean value)
Outline: (§4)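 Trained human judges tasted aqueous solutions of the test compound; compounds were first required to be ≥95 weight percent pure and free of mutagenicity (five Salmonella typhimurium strains, ± microsomal activation) and of single oral dose mouse toxicity. Molar intensity I_m = perceived intensity × (0.25 M sucrose / compound molar concentration). The mean is reported with 2S_m limits; outliers were rejected at 95% confidence by t-value.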

Homo sapiens [10] = organism: Homo sapiens; assay: Bitter character at a concentration of 2000 ppm (mean value)
Outline: (§5)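 Trained human panel tasted aqueous solutions. Each judge reported whether there was an aftertaste and its character (sweet, bitter or bitter-sweet). The value is the percentage of judgments reporting a bitter aftertaste.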

Homo sapiens [11] = organism: Homo sapiens; assay: Experimentally determined perceived intensity of compound at a concentration of 2000 ppm (mean value)
Outline: (§6)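 Trained human sensory panel of judges tasted aqueous solutions of the compound. Samples had to be ≥95 weight % pure (HPLC, proton titration, Karl Fischer), non-mutagenic in five Salmonella typhimurium strains with and without microsomal activation, and non-toxic in a single-oral-dose mouse test. Perceived intensity (Ip) was read from time–intensity curves at 4- or 6-s intervals and averaged. Outliers at the 95% level were rejected by t-value. Values reported as mean (2Sm).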

Homo sapiens [12] = organism: Homo sapiens; assay: Intensity calculated on a molar basis relative to a 0.25 M sucrose solution at a concentration of 501 ppm (mean value); outline: as §4
Homo sapiens [13] = organism: Homo sapiens; assay: Sour character at a concentration of 501 ppm (mean value)
Homo sapiens [14] = organism: Homo sapiens; assay: Other taste character at a concentration of 501 ppm (mean value); outline: as §1
Homo sapiens [15] = organism: Homo sapiens; assay: Experimentally determined perceived intensity of compound at a concentration of 501 ppm (mean value); outline: as §6
Homo sapiens [16] = organism: Homo sapiens; assay: Sweet / Bitter character at a concentration of 501 ppm (mean value); 0/100
Homo sapiens [17] = organism: Homo sapiens; assay: Intensity calculated on a weight basis relative to an 85500 ppm sucrose solution at a concentration of 501 ppm (mean value); outline: as §2
Homo sapiens [18] = organism: Homo sapiens; assay: Bitter character at a concentration of 501 ppm (mean value); outline: as §5
Homo sapiens [19] = organism: Homo sapiens; assay: Salty character at a concentration of 501 ppm (mean value)
Homo sapiens [20] = organism: Homo sapiens; assay: Percentage of judgments reporting an aftertaste at a concentration of 501 ppm and character thereof
Homo sapiens [21] = organism: Homo sapiens; assay: Sweet character at a concentration of 501 ppm (mean value)
Homo sapiens [22] = organism: Homo sapiens; assay: Bitter character at a concentration of 248 ppm (mean value); outline: as §5
Homo sapiens [23] = organism: Homo sapiens; assay: Percentage of judgments reporting an aftertaste at a concentration of 248 ppm and character thereof; outline: as §3
Homo sapiens [24] = organism: Homo sapiens; assay: Experimentally determined perceived intensity of compound at a concentration of 248 ppm (mean value); outline: as §6
Homo sapiens [25] = organism: Homo sapiens; assay: Sour character at a concentration of 248 ppm (mean value)
Homo sapiens [26] = organism: Homo sapiens; assay: Sweet character at a concentration of 248 ppm (mean value)
Homo sapiens [27] = organism: Homo sapiens; assay: Sweet / Bitter character at a concentration of 248 ppm (mean value); 8/92
Homo sapiens [28] = organism: Homo sapiens; assay: Other taste character at a concentration of 248 ppm (mean value); outline: as §1
Homo sapiens [29] = organism: Homo sapiens; assay: Intensity calculated on a molar basis relative to a 0.25 M sucrose solution at a concentration of 248 ppm (mean value); outline: as §4
Homo sapiens [30] = organism: Homo sapiens; assay: Salty character at a concentration of 248 ppm (mean value)
Homo sapiens [31] = organism: Homo sapiens; assay: Intensity calculated on a weight basis relative to an 85500 ppm sucrose solution at a concentration of 248 ppm (mean value); outline: as §2
Homo sapiens [32] = organism: Homo sapiens; assay: Sweet character at a concentration of 54 ppm (mean value)
Homo sapiens [33] = organism: Homo sapiens; assay: Salty character at a concentration of 54 ppm (mean value)
Homo sapiens [34] = organism: Homo sapiens; assay: Other taste character at a concentration of 54 ppm (mean value); outline: as §1
Homo sapiens [35] = organism: Homo sapiens; assay: Sour character at a concentration of 54 ppm (mean value)
Homo sapiens [36] = organism: Homo sapiens; assay: Percentage of judgments reporting an aftertaste at a concentration of 54 ppm and character thereof
Homo sapiens [37] = organism: Homo sapiens; assay: Bitter character at a concentration of 54 ppm (mean value); outline: as §5
Homo sapiens [38] = organism: Homo sapiens; assay: Sweet / Bitter character at a concentration of 54 ppm (mean value); 14/86
Homo sapiens [39] = organism: Homo sapiens; assay: Intensity calculated on a molar basis relative to a 0.25 M sucrose solution at a concentration of 54 ppm (mean value); outline: as §4
Homo sapiens [40] = organism: Homo sapiens; assay: Intensity calculated on a weight basis relative to an 85500 ppm sucrose solution at a concentration of 54 ppm (mean value); outline: as §2
Homo sapiens [41] = organism: Homo sapiens; assay: Experimentally determined perceived intensity of compound at a concentration of 54 ppm (mean value); outline: as §6
Homo sapiens [42] = organism: Homo sapiens; assay: Sweet character at a concentration of 250 ppm (mean value); outline: as §1
Homo sapiens [43] = organism: Homo sapiens; assay: Percentage of judgments reporting an aftertaste at a concentration of 250 ppm and character thereof; outline: as §3
Homo sapiens [44] = organism: Homo sapiens; assay: Intensity calculated on a weight basis relative to an 85500 ppm sucrose solution at a concentration of 250 ppm (mean value); outline: as §2
Homo sapiens [45] = organism: Homo sapiens; assay: Intensity calculated on a molar basis relative to a 0.25 M sucrose solution at a concentration of 250 ppm (mean value); outline: as §4
Homo sapiens [46] = organism: Homo sapiens; assay: Bitter character at a concentration of 250 ppm (mean value); outline: as §5
Homo sapiens [47] = organism: Homo sapiens; assay: Sweet / Bitter character at a concentration of 250 ppm (mean value); 94/6
Homo sapiens [48] = organism: Homo sapiens; assay: Salty character at a concentration of 250 ppm (mean value); outline: as §1
Homo sapiens [49] = organism: Homo sapiens; assay: Other taste character at a concentration of 250 ppm (mean value); outline: as §1
Homo sapiens [50] = organism: Homo sapiens; assay: Sour character at a concentration of 250 ppm (mean value); outline: as §1
Homo sapiens [51] = organism: Homo sapiens; assay: Experimentally determined perceived intensity of compound at a concentration of 250 ppm (mean value); outline: as §6
Homo sapiens [52] = organism: Homo sapiens; assay: Experimentally determined perceived intensity of compound at a concentration of 495 ppm (mean value); outline: as §6
Homo sapiens [53] = organism: Homo sapiens; assay: Percentage of judgments reporting an aftertaste at a concentration of 495 ppm and character thereof

Structure (SMILES): CC(=O)c1c(O)cc(OCC(=O)[O-])cc1O.[Na+]
- Taste character (Homo sapiens [1]): 0
- Judgments (Homo sapiens [2]): 1
- Taste character (Homo sapiens [3]): 0
- Taste character (Homo sapiens [4]): 0
- IW (Homo sapiens [5]): 10
- Taste character (Homo sapiens [6]): 0
- Taste character (Homo sapiens [7]): 0
- Judgments (Homo sapiens [8]): 0
- IM (Homo sapiens [9]): 0
- Taste character (Homo sapiens [10]): 100
- IP (Homo sapiens [11]): 0.25

Structure (SMILES): O=C([O-])COc1cc(O)c(C(=O)CCc2ccccc2)c(O)c1.[Na+]
- IM (Homo sapiens [12]): 150
- Taste character (Homo sapiens [13]): 0
- Judgments (Homo sapiens [2]): 12
- Taste character (Homo sapiens [14]): 21
- IP (Homo sapiens [15]): 0.91
- Taste character (Homo sapiens [16]): 0
- IW (Homo sapiens [17]): 160
- Taste character (Homo sapiens [18]): 79
- Taste character (Homo sapiens [19]): 0
- Judgments (Homo sapiens [20]): 100
- Taste character (Homo sapiens [21]): 0

Structure (SMILES): O=C([O-])COc1cc(O)c(C(=O)CCc2ccc(O)c(O)c2)c(O)c1.[Na+]
- Taste character (Homo sapiens [22]): 33
- Judgments (Homo sapiens [2]): 12
- Judgments (Homo sapiens [23]): 38
- IP (Homo sapiens [24]): 0.15
- Taste character (Homo sapiens [25]): 0
- Taste character (Homo sapiens [26]): 3
- Taste character (Homo sapiens [27]): 8
- Taste character (Homo sapiens [28]): 64
- IM (Homo sapiens [29]): 56
- Taste character (Homo sapiens [30]): 0
- IW (Homo sapiens [31]): 52

Structure (SMILES): COc1ccc(CC(=O)c2c(O)cc(O)cc2O)cc1O
- Taste character (Homo sapiens [32]): 11
- Taste character (Homo sapiens [33]): 0
- Judgments (Homo sapiens [2]): 12
- Taste character (Homo sapiens [34]): 19
- Taste character (Homo sapiens [35]): 0
- Judgments (Homo sapiens [36]): 0
- Taste character (Homo sapiens [37]): 70
- Taste character (Homo sapiens [38]): 14
- IM (Homo sapiens [39]): 150
- IW (Homo sapiens [40]): 170
- IP (Homo sapiens [41]): 0.11

Structure (SMILES): COc1ccc(CCC(=O)c2c(O)cc(OCCNS(=O)(=O)[O-])cc2O)cc1O.[K+]
- Judgments (Homo sapiens [2]): 12
- Taste character (Homo sapiens [42]): 89
- Judgments (Homo sapiens [43]): 100
- IW (Homo sapiens [44]): 350
- IM (Homo sapiens [45]): 480
- Taste character (Homo sapiens [46]): 6
- Taste character (Homo sapiens [47]): 94
- Taste character (Homo sapiens [48]): 0
- Taste character (Homo sapiens [49]): 5
- Taste character (Homo sapiens [50]): 0
- IP (Homo sapiens [51]): 1.03

Structure (SMILES): COc1ccc(CCC(=O)c2c(O)cc(OC(C(=O)[O-])C(=O)[O-])cc2O)cc1O.[Na+].[Na+]
- Judgments (Homo sapiens [2]): 1
- IP (Homo sapiens [52]): 0
- Judgments (Homo sapiens [53]): 0
